Activity calls are given as the source filed them.
Key:
[1] = molecular target: Histamine H2 receptor (Rattus norvegicus) (UniProt P25102); test: Antagonist activity at histamine H2 receptor in Charles River rat assessed as inhibition of histamine-mediated electrically stimulated uterine contraction at 20 ug/mL relative to histamine-treated placebo
Method in brief: (§1)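 Uteri taken from female rats (150–200 g) primed with diethylstilbesterol (0.16 mg/rat) 16–20 h before sacrifice. Single horns were held in McEwen's solution at 34 °C under 95% O2–5% CO2. They were stimulated electrically every 50 s for 10 s with maximal current and 60 Hz trains of 1-ms pulses, and the block of the histamine response was scored. Footnote cutoff: under 30% reduction with test compound at 20 µg/mL.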

Canis familiaris [2] = test: Antisecretory activity in Beagle dog assessed as inhibition of histamine-stimulated gastric acid secretion at 40 mg/kg, po administered 1 hr prior to histamine challenge measured every 30 mins for 90 mins relative to placebo control; assay type: functional, organism-based; parameters: dose 40 mg/kg; conditions: Canis lupus familiaris, Stomach
Method in brief: (§2)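 Conscious female beagles (7–10 kg) with a chronic gastric fistula received compound through the gastric cannula, called oral. Gastric output was collected over three 30-min periods (90 min) after the stimulant. Titratable acid in an aliquot was titrated to pH 7 with 0.01 N NaOH using a glass-calomel electrode. The value is the maximal % drop in acid concentration against a placebo trial in the same dog, with SE where more than two animals.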

[3] = molecular target: Histamine H2 receptor (Cavia porcellus) (UniProt P47747); test: Antagonist activity at histamine H2 receptor in Hartley guinea pig atrium assessed as ratio of histamine concentration required in control to that required in presence of compound to increase atrium rate by 50 beats/min at 10 ug/mL; conditions: Cardiac atrium
Method in brief: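 Spontaneously beating Hartley guinea pig atria were dissected free of other myocardium and held in McEwen's solution on a transducer. Rate was counted from the tracing. Histamine was given at increasing concentrations (0.05–3.2 µg/mL) with placebo or with inhibitor at 10 µg/mL. The value is the ratio of histamine concentration needed to raise rate by 50 beats/min in the placebo trial to that needed with compound.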

Canis familiaris [4] = test: Antisecretory activity in Beagle dog assessed as inhibition of gastrin tetrapeptide-stimulated gastric acid secretion at 20 mg/kg, po administered 1 hr prior to gastrin tetrapeptide challenge measured every 30 mins for 90 mins relative to placebo control; assay type: functional; conditions: Canis lupus familiaris, Stomach; method in brief: as §2
Canis familiaris [5] = test: Antisecretory activity in Beagle dog assessed as inhibition of histamine-stimulated gastric acid secretion at 20 mg/kg, po administered 1 hr prior to histamine challenge measured every 30 mins for 90 mins relative to placebo control; assay type: functional; conditions: Canis lupus familiaris, Stomach; method in brief: as §2
Histamine H2 receptor = Histamine H2 receptor (Rattus norvegicus, UniProt P25102); test: Antagonist activity at histamine H2 receptor in Charles River rat assessed as inhibition of histamine-mediated electrically stimulated uterine contraction; method in brief: as §1
Canis familiaris [6] = test: Antisecretory activity in Beagle dog assessed as inhibition of gastrin tetrapeptide-stimulated gastric acid secretion at 40 mg/kg, po administered 1 hr prior to gastrin tetrapeptide challenge measured every 30 mins for 90 mins relative to placebo control; assay type: functional, organism-based; parameters: dose 40 mg/kg; conditions: Canis lupus familiaris, Stomach; method in brief: as §2

Histamine H2 receptor (Cavia porcellus), sequence (P47747 whole entry): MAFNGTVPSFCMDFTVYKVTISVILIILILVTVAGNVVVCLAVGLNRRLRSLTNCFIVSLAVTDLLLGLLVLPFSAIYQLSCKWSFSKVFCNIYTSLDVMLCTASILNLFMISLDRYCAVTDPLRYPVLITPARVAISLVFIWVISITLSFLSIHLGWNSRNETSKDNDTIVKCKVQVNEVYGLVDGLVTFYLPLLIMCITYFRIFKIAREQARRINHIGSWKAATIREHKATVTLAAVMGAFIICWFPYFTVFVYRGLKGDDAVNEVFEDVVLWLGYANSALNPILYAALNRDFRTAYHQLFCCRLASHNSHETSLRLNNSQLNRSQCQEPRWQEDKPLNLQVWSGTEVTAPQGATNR
Histamine H2 receptor, sequence (P25102 whole entry): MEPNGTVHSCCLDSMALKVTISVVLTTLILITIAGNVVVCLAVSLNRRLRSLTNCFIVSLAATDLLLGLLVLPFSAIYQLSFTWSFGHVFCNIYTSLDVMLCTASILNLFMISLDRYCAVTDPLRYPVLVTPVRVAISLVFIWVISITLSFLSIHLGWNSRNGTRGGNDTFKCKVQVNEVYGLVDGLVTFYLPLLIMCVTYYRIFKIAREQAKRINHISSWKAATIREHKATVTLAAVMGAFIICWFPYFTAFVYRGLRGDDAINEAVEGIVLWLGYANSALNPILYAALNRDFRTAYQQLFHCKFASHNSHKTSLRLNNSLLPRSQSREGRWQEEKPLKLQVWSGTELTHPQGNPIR
Histamine H2 receptor (Rattus norvegicus), sequence (P25102 whole entry): as above

Row | inhibition [1] | Ratio [3] | EC50 (Histamine H2 receptor) | Structure (SMILES) | inhibition (Canis familiaris [2]) | inhibition in vivo at 20 mg/kg (Canis familiaris [4]) | inhibition in vivo at 20 mg/kg (Canis familiaris [5]) | inhibition (Canis familiaris [6])
1 | < 30% | 0.54 |  | CN(C)CCn1c(=O)ccc2cccnc21 | inactive | 59% |  | 
2 |  | 0.003 |  | CNC(=S)NCCSCc1[nH]cnc1C [METIAMIDE] |  | 76% | 46% | 
3 | < 30% |  |  | CN(C)CCn1c(=O)ccc2c(C(F)(F)F)cc(C(F)(F)F)nc21 | inactive | 32% |  | 
4 |  |  | 38 µM | Cc1cc(C)c2ccc(=O)n(CC(C)(C)N(C)C)c2n1 | inactive | 38% |  | 
5 |  |  | 76.5 µM | CC(C)N(CCn1c(=O)ccc2cccnc21)C(C)C | inactive | 51% |  | 
6 |  |  | 14 µM | Cc1cc(C)c2ccc(=S)n(CCN(C)C)c2n1 | inactive | 41% |  | 
7 |  |  | 2.31 µM | CC(C)c1ccc2ccc(=O)n(CCN(C)C)c2n1 | inactive | < 25% |  | 
8 |  | 0.011 | 4.78 µM | Cc1cc(C)c2ccc(=O)n(CCN(C(C)C)C(C)C)c2n1 | inactive | 57% |  | 
9 |  |  | 4.1 µM | CCN(CC)CCn1c(=O)ccc2c(C)cc(C)nc21 | inactive | < 25% |  | 
10 |  |  | 10.7 µM | Cc1cc(C)c2ccc(=O)n(CCN3CCCCC3)c2n1 | inactive | 40% |  | 
11 |  |  | 19 µM | CCc1cc(CC)c2ccc(=O)n(CCN(C)C)c2n1 | inactive | < 25% |  | 
12 | < 30% |  |  | CCn1c(=O)ccc2c(C)cc(C)nc21 | inactive | < 25% |  | 
13 | < 30% |  |  | Cc1cc(C)c2ccc(=O)n(CCCN(C)C)c2n1 | inactive | 31% |  | 
14 | < 30% |  |  | Cc1cc(C)c2ccc(=O)n(CC[N+](C)(C)C)c2n1 | inactive | < 25% |  | 
15 |  |  | 9.43 µM | Cc1ccc2ccc(=O)n(CCN(C)C)c2n1 | inactive | < 25% |  | 
16 |  |  | 5.46 µM | CCCCN(CCCC)CCn1c(=O)ccc2c(C)cc(C)nc21 | inactive | 33% |  | 
17 | < 30% |  |  | Cc1cc(C)c2ccc(=O)n(CCCCN(C)C)c2n1 | inactive | < 25% |  | 
18 |  | 0.21 | 0.585 µM | CC(C)Cc1ccc2ccc(=O)n(CCN(C)C)c2n1 | inactive | < 25% |  | 

Row | inhibition [1] | Ratio [3] | EC50 (Histamine H2 receptor) | Structure (SMILES) | inhibition (Canis familiaris [2]) | inhibition in vivo at 20 mg/kg (Canis familiaris [4]) | inhibition in vivo at 20 mg/kg (Canis familiaris [5]) | inhibition (Canis familiaris [6])
19 | < 30% |  |  | Cc1cc(C(F)(F)F)c2ccc(=O)n(CCN(C)C)c2n1 | inactive | 52% |  | 
20 | < 30% |  |  | Cc1cnc2c(ccc(=O)n2CCN(C)C)c1 | inactive | 58% |  | 
21 |  |  | 26.8 µM | COc1cc(C)c2ccc(=O)n(CCN(C)C)c2n1 | inactive | 27% |  | 
22 |  | 0.013 | 19.4 µM | Cc1cc(C)c2c(n1)N(CCN(C)C)C(=O)CC2 | inactive | < 25% |  | 
23 |  |  | 3.22 µM | CCc1ccc2ccc(=O)n(CCN(C)C)c2n1 | inactive | < 25% |  | 
24 |  |  | 91.2 µM | CNCCn1c(=O)ccc2c(C)cc(C)nc21 | inactive | < 25% |  | 
25 |  |  | 48.2 µM | Cc1nc2c(ccc(=O)n2CCN(C)C)c(C)c1C | inactive | 61% |  | 
26 |  |  | 4.33 µM | Cc1cc(C)c2c(n1)N(CCN(C)C)CCC2 | inactive |  |  | inactive
27 |  |  | 156 µM | Cc1cc(C)c2ccc(=O)n(CCN)c2n1 | inactive | < 25% |  | 
28 |  |  | 34.7 µM | Cc1cc(Cl)nc2c1ccc(=O)n2CCN(C)C | inactive | < 25% |  | 
29 | < 30% |  |  | CN(C)CCn1c(=O)ccc2ccccc21 | inactive | < 25% |  | 
30 |  | 0.18 | 16 µM | Cc1cc(C)c2ccc(=O)n(CCN(C)C)c2n1 | inactive | 40% |  | 
31 | < 30% |  |  | Cc1cc(C)c2ccc(=O)n(CCN3C(C)(C)CCCC3(C)C)c2n1 | inactive | < 25% |  | 
32 | < 30% |  |  | Cc1cc(C)c2ccc(=O)n(CCN(C3CCCCC3)C3CCCCC3)c2n1 | inactive | < 25% |  | 
33 | < 30% |  |  | Cc1ccnc2c1ccc(=O)n2CCN(C)C | inactive | 58% |  | 
34 |  |  | 1.15 µM | C/N=C(\S)NCCSCc1[nH]cnc1C [METIAMIDE] |  |  |  | 
35 |  |  | 5.35 µM | Cc1cc(C(F)(F)F)nc2c1ccc(=O)n2CCN(C)C | inactive | 34% |  | 

— ChEMBL document CHEMBL3228026, “Inhibition of gastric acid secretion by 1,8-naphthyridin-2(1H)-ones” (J Med Chem, 1979)
